Laboratory results from article PMC5435512 (Pain, 2017).

Columns and labels:
[1] = system: cisplatin-induced mechanical allodynia; assay: Von Frey test, cisplatin-induced mechanical allodynia in mice; format: in vivo
[2] = system: HDAC6 compared with Class I HDACs; conditions: 42; cited from earlier work
DRG neurons = assay: Mitochondrial bioenergetics in DRG neurons isolated from treated mice; format: in vivo
Method in brief: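 Cells were cultured overnight in an XF24 plate in Ham's F10 + N2, switched to XF medium 1 h before the run. Injections: oligomycin 2 μM, FCCP 4 μM, rotenone/antimycin A 2 μM each. Cycles: 2-min mix/3-min wait/2-min measure ×3. OCR was normalised to protein; basal, ATP-linked, leak and maximal respiration were derived.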

IENF density = assay: Intra-epidermal nerve fiber; format: in vivo, mice
Method in brief: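 Plantar hind-paw biopsies were cut as 25 μm frozen sections and stained for PGP9.5 and collagen IV, then imaged by confocal. IENFs crossing the dermal–epidermal junction were counted per mm of epidermis. Five random images per mouse, 4 mice/group, blinded analysis.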

[3] = system: tibial nerve mitochondrial respiration; assay: Mitochondrial bioenergetics; format: in vivo, mice
Method in brief: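 Tibial nerves were run in an islet-capture XF24 plate in XF medium with 5.5 mM glucose, 0.5 mM pyruvate and 1 mM glutamine. Oligomycin (12 μM), FCCP (20 μM) and rotenone/antimycin A (20 μM each) were injected in sequence, with 4 cycles (3-min mix/3-min wait/4-min measure) at baseline and after each injection. Basal, ATP-linked, proton leak, maximal and non-mitochondrial OCR were derived.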

rat DRG neurons = assay: Mitochondrial movement in cultured DRG neurons; format: cell-based; conditions: rat DRG neuron cultures, 3 hours
Method in brief: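 Commercial DRG neurons were cultured 5–7 days, then given BacMam 2.0 GFP mitochondrial label 24 h before treatment. […] Live imaging was done at 37°C in CO2-independent Hibernate E medium that still contained the drugs, and mitochondrial movement was scored.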

[4] = In vivo pharmacokinetics in mice; conditions: 5 mg/kg i.p.
Method in brief: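 Mice were fasted overnight and given a single 5 mg/kg i.p. dose in 10% dimethylacetamide + 10% Solutol HS 15 in saline. Retro-orbital blood was taken at 5, 15, 30 min and 1, 2, 4, 8, 24 h. Plasma was spun at 2,000 × g, 5 min, 4°C. Levels were measured by LC-MS/MS against a standard curve in mouse plasma, then PK parameters calculated; n=3/group.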

α-tubulin acetylation = assay: Western blot of acetylated α-tubulin in tibial nerves; format: in vivo; conditions: mice, saline or cisplatin followed by 11 doses
Method in brief: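 Tibial nerves were first run in an XF24 OCR assay (XF medium with 5.5 mM glucose, 0.5 mM pyruvate, 1 mM glutamine). The same nerves were then western-blotted for acetylated α-tubulin with a rabbit monoclonal.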

[5] = system: α-tubulin acetylation in SK-N-BE2 cells; assay: Western blot of acetylated α-tubulin in SK-N-BE2 cells; format: cell-based; conditions: 5 hours
Method in brief: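 SK-N-BE2 cells grown to 70% confluence, then exposed 5 h to test compound in DMSO (0.1% DMSO final in all wells). Cells PBS-washed, lysed in cold RIPA buffer with protease inhibitors and PMSF, sonicated, and centrifuged. Supernatants immunoblotted for acetylated α-tubulin (mouse monoclonal) and, as a non-HDAC6 substrate, histone H2BK5ac (rabbit polyclonal).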

HDAC1-9 = assay: HDAC enzyme assays, other isoforms; format: biochemical
Method in brief: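 Test compound was diluted in 50 mM HEPES pH 7.4, 100 mM KCl, 0.001% Tween-20, 0.05% BSA and 20 μM TCEP, then preincubated 24 h with recombinant HDAC enzyme. Substrate at Km, with trypsin, was then added: acetyl-lysine tripeptide for HDAC1/2/3/6, trifluoroacetyl-lysine tripeptide for HDAC4/5/7/8/9. […] release was read over 30 min and the linear rate taken. IC50 came from a 4-parameter fit.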

Cox IV, SDHA and VDAC = assay: Western blot of mitochondrial proteins in tibial nerves; format: in vivo, mice; conditions: 2 rounds of cisplatin and 11 injections
GFAP expression = assay: GFAP immunofluorescence in spinal cord dorsal horn; format: in vivo; conditions: cisplatin-treated mice, 3 doses of 10 mg/kg
[6] = system: histone acetylation in SK-N-BE2 cells; assay: Western blot of histone acetylation; format: cell-based; conditions: 5 hours, 3 nM to 10 μM
Method in brief: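 SK-N-BE2 cells at 70% confluence were treated 5 h with test compound at 3 nM–10 μM final, with DMSO 0.1% total. Cells were washed in cold PBS and lysed in RIPA with protease inhibitors/PMSF, 10 min on ice. Lysates were sonicated and centrifuged. Supernatants were immunoblotted for histone H2BK5ac (rabbit polyclonal) and acetylated α-tubulin (mouse monoclonal).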

[7] = system: cisplatin-induced spontaneous pain; conditions: cisplatin-treated mice, 2 weeks of daily treatment
[8] = system: cisplatin-induced numbness; assay: Adhesive removal test; format: in vivo; conditions: mice, treatment starting after 2 rounds of cisplatin, tested in week 5
Method in brief: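 Test compound in 20% 2-hydroxypropyl-β-cyclodextrin + 0.5% hydroxypropyl methylcellulose in water, given i.p. at 3 or 10 mg/kg. A round adhesive patch was placed on the plantar hind paws. Time to a behavioural response (shaking, attempted removal) was recorded within a 15-minute test.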

[9] = system: paclitaxel-induced mechanical allodynia; assay: Von Frey test, paclitaxel-induced mechanical allodynia in rats; format: in vivo; conditions: 3 mg/kg oral twice daily for 7 days, last day tested

For `O=C(CCCCCCNC(=O)c1cnc(N(c2ccccc2)c2ccccc2)nc1)NO` [ACY-1215, Ricolinostat, reference compound], the “persistence of the beneficial effect after completion of treatment” value ([1]; 30 mg/kg oral daily for two weeks, last time point tested) is given as “still present one week after completion of treatment” and the “selectivity against HDAC6 compared with Class I HDACs” value [2] is given as “over 10 fold”.
For `N.N.[Cl][Pt][Cl]` [cisplatin, Cisplatin, reference compound], the “mitochondrial bioenergetics in DRG neurons” value (DRG neurons; mice, 2 rounds of cisplatin) was “overall decrease in mitochondrial bioenergetics”, the “IENF density in plantar surface of the paw” value (IENF density; mice, 2 cycles of cisplatin) was “reduced the IENF density” and the “mitochondrial respiration in tibial nerves” value ([3]; mice, 2 cycles of cisplatin 2.3 mg/kg i.p. x 5 days) was “significantly decreased mitochondrial respiration”. The “percentage of moving mitochondria” value (rat DRG neurons; cisplatin 80 μM, vs vehicle) was “decreased the percentage of moving mitochondria”.
With ACY-1083 the “mechanical sensitivity in the absence of cisplatin treatment” value ([1]; 10 mg/kg) was “did not alter mechanical sensitivity”, the “time after the first dose at which the effect was first detected” value ([1]; 10 mg/kg i.p.) was 24 h and the “effect of a second round of 7 daily injections on mechanical allodynia” value ([1]; 10 mg/kg, 7 days, 7 days rest) was “transiently reversed cisplatin-induced mechanical allodynia again”. For the same compound, the “prevention of development of mechanical allodynia” value ([1]; administered i.p. 1 hour prior to each dose of cisplatin) was “capable of preventing the development of mechanical allodynia”, the “biologically active plasma exposure after dosing” value [4] was 8 hours and the “half-life (T1/2)” value [4] was 3.5 h. The “maximum plasma concentration (Cmax)” value [4] was 936 ng/mL, the “α-tubulin acetylation in tibial nerves” value (α-tubulin acetylation) was “increased α-tubulin acetylation” and the “selectivity towards HDAC6 in cells (α-tubulin vs histone acetylation)” value [5] was “over 300 fold”. For the same compound, the “concentration at which the increase in α-tubulin acetylation starts” value ([5]; 3 nM to 10 μM) was 30 nM, the “mitochondrial bioenergetics in DRG neurons of cisplatin-treated mice” value (DRG neurons; 2 rounds of cisplatin and 11 injections) was “did not detect a similar recovery” and the “mitochondrial bioenergetics in DRG neurons, treatment alone” value (DRG neurons; mice without cisplatin, either time point) was “did not have any effect on mitochondrial bioenergetics in DRG neurons”. For the same compound, the “mitochondrial bioenergetics in DRG neurons of cisplatin-treated mice” value (DRG neurons; two weeks of treatment, 2 weeks after the last dose) was “significant recovery of mitochondrial bioenergetics”, the “inhibitory activity against other enzymes” value (HDAC1-9) was “negligible inhibitory activity against other enzymes” and the “selectivity for HDAC6 over all other HDAC isoforms tested” value (HDAC1-9; HDAC1-9) was 260 fold. For the same compound, the “Cox IV levels in tibial nerve of cisplatin-treated mice” value (Cox IV, SDHA and VDAC) was “normalized Cox IV levels”, the “GFAP expression in dorsal horn of spinal cord” value (GFAP expression) was “normalized GFAP expression to levels comparable to saline-treated animals” and the “IENF density in cisplatin-treated mice, prolonged regimen” value (IENF density; 2 cycles of cisplatin and 11 doses) was “completely reversed the cisplatin-induced loss of IENFs”. The “IENF density in cisplatin-treated mice, short-term treatment” value (IENF density; short-term treatment) was “had no effect on IENF density”, the “concentration at which an effect on histone acetylation is evident” value [6] was 10 µM and the “spontaneous pain: preference for retigabine-paired light chamber” value [7] was “did not develop a preference for the retigabine-paired light chamber”. For the same compound, the “cisplatin-induced numbness: time to respond to adhesive patch” value [8] was “normalized the response time”, the “persistence of the protective effect after the last dose” value [9] was ≥ 3 days and the “mitochondrial respiration in tibial nerve of cisplatin-treated mice” value ([3]; 2 cycles of cisplatin followed by 11 doses) was “normalized all aspects of the cisplatin-induced decrease in mitochondrial respiration”. The “mitochondrial bioenergetics in tibial nerve, treatment alone” value ([3]; mice without cisplatin, 11 doses) was “did not have any effect on mitochondrial bioenergetics” and the “percentage of moving mitochondria, co-administration with cisplatin” value (rat DRG neurons; 100 nM with cisplatin 80 μM) was “prevented this cisplatin-induced decrease in mitochondrial transport”.
